PAD4 FP inh: human PAD4 inhibitors, primary screen, biochemical, fluorescence polarization, 1536-well format; inhibition, % at 6.36 µM; recombinant PAD4, RCA probe fluorescence polarization; 330,000 compounds, 0.41% hits; Protein-arginine deiminase type-4 (Homo sapiens), Q9UM07;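 active = percent inhibition above a cutoff equal to the mean of all tested compounds plus 3 SD, cut at about 15% in these data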
GSTO1 counter: inhibitors of recombinant GSTO1, primary screen, counter-screen for RBBP9 inhibitor project, biochemical, fluorescence polarization | activity-based probe fluorescence polarization | Glutathione S-transferase omega-1 (Homo sapiens), P78417 | 300,000 compounds, 1.1% hits | inhibition, % at 5.96 µM;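 active = inhibition above the campaign mean inhibition plus 3 SD, cut at about 35% in these data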
Target sequence (P78417 whole entry, looked up): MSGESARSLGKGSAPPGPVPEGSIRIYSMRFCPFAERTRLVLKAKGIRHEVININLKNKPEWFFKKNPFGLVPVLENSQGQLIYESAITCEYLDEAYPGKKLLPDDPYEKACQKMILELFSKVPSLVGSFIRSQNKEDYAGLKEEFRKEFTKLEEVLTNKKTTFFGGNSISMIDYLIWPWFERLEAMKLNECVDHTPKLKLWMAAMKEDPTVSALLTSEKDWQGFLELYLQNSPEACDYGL
PRMT1 FP inh: PRMT1 methyltransferase inhibitors, primary screen, biochemical, fluorescence polarization; recombinant PRMT1, activity-based probe fluorescence polarization; inhibition, % at 2.79 µM; 370,000 compounds, 1.3% hits;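 active = inhibition above about 21% made by adding two undisclosed values, limit read from the data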
RBBP9 inhibitor: human RBBP9 inhibitors, primary screen, biochemical, fluorescence polarization, FP-Rh probe, HTS; recombinant RBBP9; inhibition, % at 7.94 µM; 220,000 compounds, 0.2% hits; AID 1515, 2009;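 active = inhibition above the campaign mean of all tested compounds plus 3 SD, cut at about 14% in these data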
Target sequence (O75884 whole entry, looked up): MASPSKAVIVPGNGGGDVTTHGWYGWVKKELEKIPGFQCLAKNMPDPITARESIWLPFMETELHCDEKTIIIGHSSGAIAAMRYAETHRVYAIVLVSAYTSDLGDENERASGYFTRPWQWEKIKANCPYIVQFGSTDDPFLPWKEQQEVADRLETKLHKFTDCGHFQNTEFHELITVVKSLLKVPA
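Test system: recombinant human RBBP9. Quantity: 2.5 µM RBBP9 dispensing solution, before mixing. Detection: FP readout at 525/598 nm. Reagent: Serine-hydrolase probe FP-Rh, 375 nM pre-mixing. Measure: % inhibition. Control set: DMSO-treated enzyme wells and wells lacking RBBP9. Buffer or medium: Tris-NaCl-Pluronic buffer, pH 8.0. Times: preincubation 30 min plus labeling 45 min at 25 °C.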
SIAE inh: human SIAE inhibitors, primary screen, biochemical, fluorescence polarization, FP-Rh probe, 1536-well HTS. 370,000 compounds, 0.69% hits. inhibition, % at 9.66 µM. Sialate O-acetylesterase (Homo sapiens), Q9HAT2. SIAE FP-Rh probe binding;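 active = inhibition above a cutoff: mean of compounds within the control limits plus 3 SD of those, cut at about 17% in these data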
PRMT1 inh conf: PRMT1 methyltransferase inhibitors, confirmation, biochemical, fluorescence polarization, triplicate. shares compounds with PRMT1 FP inh. recombinant His-PRMT1, activity-based probe fluorescence polarization. inhibition, % at 2.79 µM. 3,300 compounds, 42% hits;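 active = mean inhibition across replicates above the hit cutoff derived for the earlier primary screen, cut at about 22% in these data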
Hits are given with their value; 0 = inactive; - = no result given. Sampled rows, rich in hits. Any-hit rate of the full collection: about 2.7%.

SMILES	PAD4 FP inh	GSTO1 counter	PRMT1 FP inh	RBBP9 inhibitor	SIAE inh	PRMT1 inh conf
CCc1c(C)nc2nc(SCc3ccccc3Cl)[nH]n2c1=O	0	0	0	-	0	-
O=C1c2ccccc2C(=O)c2c(O)c(O)cc(O)c21	95.5	-	26.7	-	0	0
Cn1c(=O)c2cc(NC(=S)NCc3ccccc3F)ccc2n1Cc1ccc(F)cc1	-	-	0	-	0	-
Cc1ccc2c(c1)CCCN2CC(=O)N(C)c1c(N)n(Cc2ccccc2)c(=O)[nH]c1=O	0	-	32.9	-	0	0
CC1CCCCN1S(=O)(=O)c1cccc(S(=O)(=O)N2CCOCC2)c1 (centres undefined)	0	0	0	0	0	-
Cc1ccc([N+](=O)[O-])cc1NC(=O)/C=C/C(=O)O	0	0	49	0	0	0
COc1ccc(NC(=O)C(C)Sc2ccccc2)cc1 (centres undefined)	0	0	0	0	0	-
O=C(Nc1nccs1)C(Br)C(Br)c1ccccc1 (centres undefined)	0	0	65	-	0	59
O=c1c2ccccc2nc(SCc2ccccc2)n1Cc1ccco1	0	0	0	0	0	-
O=C(NCC(=O)N1CCN(c2ncccn2)CC1)c1ccccc1F	0	-	0	-	0	-
O=S(=O)(Nc1cc(Sc2ncn[nH]2)c(O)c2ccccc12)c1ccccc1	-	-	64	0	0	111
Cc1ccc(CN(Cc2ccccc2)C(=S)NCC(=O)NCc2cccnc2)o1	0	0	33	0	0	0
COc1ccc2c(c1)-c1ccccc1S(=O)(=O)N(C)C2	0	-	29.9	-	0	0
Cc1ccc(O)c(C=Nc2cc(C)ccc2O)c1	0	0	-	0	-	-
NC(=S)NN=C1c2cc(S(=O)(=O)N3CCOCC3)ccc2-c2ccc(S(=O)(=O)N3CCOCC3)cc21	0	0	30	0	0	0
COc1cc(Nc2ncc3c(n2)CCN(C(=O)Nc2ccc(C(C)C)cc2)C3)cc(OC)c1OC	-	-	0	-	0	-
NS(=O)(=O)c1ccc(NCCCn2ccnc2)c([N+](=O)[O-])c1	0	0	0	-	0	-
Cc1ccc(NC(=S)NNc2ccc([N+](=O)[O-])cc2S(=O)(=O)Nc2ccccc2C(=O)O)cc1C	0	0	27	0	0	39
Cc1ccccc1NC(=O)CC1C(=O)NCCN1C(=O)c1cccc(Cl)c1 (centres undefined)	0	0	0	-	0	-
O=C(NCC(=O)N1CCCC1)c1ccc(Cl)cc1	0	0	0	-	0	-
O=C(O)COc1ccc(C=C2SC(=S)N(c3ccccc3)C2=O)cc1	-	-	0	-	0	-
Clc1ccc2nc(-c3ccco3)c(Cc3ccsc3)n2c1	-	-	47	-	0	23
O=C(O)c1ccc(Cl)c2c1C1C=CCC1C(c1ccccn1)N2 (centres undefined)	0	0	-	0	-	-
Cc1n[nH]c(=S)n(NC(=O)CC(=O)Nn2c(=S)[nH]nc(C)c2=O)c1=O	0	0	0	0	0	-
COc1ccc(OC)c(/C=N/NC(=O)CCc2c(C)n[nH]c2C)c1	0	0	0	0	0	-
SMILES	PAD4 FP inh	GSTO1 counter	PRMT1 FP inh	RBBP9 inhibitor	SIAE inh	PRMT1 inh conf
CC1(C)CC(=O)C2=C(C1)OC(N)=C(C#N)C2c1cc2c(cc1[N+](=O)[O-])OCO2 (centres undefined)	0	0	58	0	0	31
Cc1ccc(-c2nn[nH]n2)o1	0	0	0	0	0	-
Cc1cc(NC(=O)c2sc(Nc3ccc(F)cc3)nc2N)no1	0	0	0	0	0	-
CCOC(=O)CC(S(=O)(=O)c1ccccc1)S(=O)(=O)c1ccccc1	-	-	78.9	-	0	58.0
Cc1cc(-c2n[nH]c(=S)n2/N=C/C(Cl)=C/c2ccccc2)n[nH]1	0	0	25.9	0	0	0
CCCCN=C1NN=C(c2ccc3c(c2)OCCO3)CS1	0	0	0	0	0	-
CCN(C(=O)COC(=O)/C=C/c1ccco1)c1c(N)n(Cc2ccccc2)c(=O)[nH]c1=O	0	-	30.0	-	0	0
Cc1ccc(C(=O)Nc2ncc3c(n2)CC(c2ccco2)CC3=O)cc1 (centres undefined)	0	0	33	0	0	0
COc1ccccc1NC(=O)CSC1CC(=O)N(c2ccc3c(c2)OCO3)C1=O (centres undefined)	0	0	44	0	0	35
CCN(C(=O)CN1CCCCC1)c1c(N)n(Cc2ccccc2)c(=O)[nH]c1=O	0	-	0	-	0	-
O=C(Nc1cccc(C(=O)O)c1)/C(=C\c1ccco1)NC(=O)c1ccc(Br)o1	0	0	34	-	0	0
COc1ccc(C(=O)COC(=O)CCNS(=O)(=O)c2ccc(NC(C)=O)cc2)c(OC)c1	0	0	0	-	0	-
CCOc1cc(C2C(C#N)=C(N)OC3=C2C(=O)CC(C)(C)C3)cc([N+](=O)[O-])c1O (centres undefined)	0	0	0	0	0	-
COc1ccccc1OCC(=O)Sc1ccc(C)cc1	0	0	39	0	0	79
COC(=O)c1ccccc1SC1CC(=O)N(c2ccccc2)C1=O (centres undefined)	0	0	38	0	0	0
CCC1(c2ccc(F)cc2)NC(=O)N(CC(=O)N(CCC#N)c2ccccc2)C1=O (centres undefined)	0	0	0	-	0	-
O=[N+]([O-])C(C1CCS(=O)(=O)C1)C1CCS(=O)(=O)C1 (centres undefined)	0	0	0	0	0	-
O=C1C(Cl)=C(NCCc2ccccc2)C(=O)c2ccccc21	-	-	65.8	-	0	96.4
COc1ccc(C)cc1N(CC(=O)NC1CCCC1)C(=O)Cn1nnc(-c2ccc(C)o2)n1	-	-	0	-	0	-
C=CCNC(=O)c1ccc(-c2nc(-c3ccccc3)cs2)cc1	0	0	0	0	0	-
O=c1c2ccccc2nc2n1CCN2Cc1ccc(Cl)cc1	0	0	-	0	-	-
O=C1NC(c2ccco2)Nc2sc3c(c21)CCN(Cc1ccccc1)C3 (centres undefined)	0	0	31	0	0	0
O=c1[nH][nH]c(C(F)(F)F)c1C=Nc1cccc(Cl)c1	0	0	0	0	0	-
O=C(CSc1ccc(-c2ccco2)nn1)NCc1ccccc1	0	0	41	0	0	0
CCCC[n+]1ccn(-c2nc3ccccc3nc2[N-]S(=O)(=O)c2ccccc2)c1	0	0	0	0	0	-
O=[N+]([O-])c1cc2c(cc1Br)-c1ccccc1C2	-	-	38	-	0	0
CCNc1sc(C(=O)c2cccs2)c(N)c1C#N	0	0	29	0	0	0

Screening data (PubChem BioAssay)
